Reference: ChEMBL document CHEMBL4342497, “Design, Synthesis, and Conformation-Activity Study of Unnatural Bridged Bicyclic Depsipeptides as Highly Potent Hypoxia Inducible Factor-1 Inhibitors and Antitumor Agents” (J Med Chem, 2020)
pIC50: −log10 of the molar value. The source made the active and inactive calls. The calls are words filed in the database; no cut-off is given here.

Assays:
[1] = Inhibition of HIF1 (unknown origin) expressed in HEK293 cells assessed as reduction in hypoxia-induced HIF1 activation pre-incubated for 1 hrs before hypoxia exposure for 24 hrs by luciferase reporter gene assay; type: cell-based; conditions: Homo sapiens
In short: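 HEK293 cells stably carrying HRE reporter plasmid p2.1, seeded at 8.0×10^4 per well and grown 24 h in normoxia. Medium changed to fresh medium with 0.25% DMSO and a range of compound concentrations for 1 h, then 24 h at 1% O2 or normoxia. Luciferase activity normalised to protein content. IC50 as mean ± SD, n = 3.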

MCF7 [2] = test: Inhibition of hypoxia-induced HIF1 protein expression in human MCF7 cells incubated for 16 hrs by Western blot analysis; type: functional, cell-based
In short: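 MCF-7 cells (2.5×10^6 per 100 mm dish) exposed to several compound concentrations for 16 h under 20% or 1% O2. Lysates run on 8% SDS-PAGE and blotted to nitrocellulose. Blocked in 5% milk, probed with anti-HIF-1α (1:1000) and β-actin (1:3000), then HRP secondary. Detected by chemiluminescence.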

MCF7 [3] = test: Cytotoxicity against human MCF7 cells assessed as reduction in cell viability incubated for 24 hrs by MTT assay; type: functional, cell-based; conditions: MCF7, 24 h
In short: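 MCF-7 cells seeded at 8.0×10^3 per well and treated with compound for 24 h. MTT 0.5 mg/mL added for 4 h at 37 °C after medium exchange, then DMSO lysis and absorbance at 570 nm. IC50 as mean ± SD, n = 3.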

MCF7 [4] = test: Cytotoxicity against human MCF7 cells assessed as reduction in cell viability incubated for 72 hrs by MTT assay; type: functional, cell-based; conditions: MCF7, 72 h
In short: (§1)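 Cells seeded overnight at 3.0×10^3 (A549), 5.0×10^3 (HT29) or 4.0×10^3 (MCF-7, MDA-MB-231) per well, then exposed to compound for 72 h. Medium replaced, MTT 0.5 mg/mL added for 4 h at 37 °C, cells lysed in DMSO, absorbance read at 570 nm. IC50 as mean ± SD, n = 3. Final DMSO below 1.0%.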

MDA-MB-231 = test: Cytotoxicity against human MDA-MB-231 cells assessed as reduction in cell viability incubated for 72 hrs by MTT assay; type: functional, cell-based; conditions: MDA-MB-231, 72 h; in short: as §1
A549 = test: Cytotoxicity against human A549 cells assessed as reduction in cell viability incubated for 72 hrs by MTT assay; type: functional, cell-based; conditions: A549, 72 h; in short: as §1
[5] = Retardation factor of the compound
HT-29 = test: Cytotoxicity against human HT-29 cells assessed as reduction in cell viability incubated for 72 hrs by MTT assay; type: functional, cell-based; conditions: HT-29, 72 h; in short: as §1
[6] = Binding affinity to synthetic d(ACGTAGAACGT) dsDNA assessed as melting temperature at 2.5 uM by SYBR green I dye dependent differential scanning fluorimetry based thermal denaturation method (reference value: 44.2 +/- 1.0 degC)
[7] = Binding affinity to synthetic 5'-FAM-CCCTACGTATATGAAAATATACGTAGGG-BHQ1-3' dsDNA assessed as melting temperature at 2.5 uM by SYBR green I dye dependent differential scanning fluorimetry based thermal denaturation method (reference value: 70.7 +/- 0.0 degC)
MCF7 [8] = test: Cytotoxicity against human MCF7 cells assessed as reduction in cell viability; type: functional, cell-based
In short: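 MTT viability assay. For the 72 h format, cells were plated overnight at 4.0×10^3 cells/well and then exposed to compounds for 72 h. For the 24 h screening format, cells were plated at 8.0×10^3 cells/well and exposed for 24 h. Medium was then refreshed, MTT was added at 0.5 mg/mL for 4 h at 37 °C, and cells were lysed in DMSO. Absorbance was read at 570 nm. IC50 reported as mean ± SD, n = 3.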

[9] = Inhibition of HIF1 (unknown origin) expressed in HEK293 cells assessed as reduction in hypoxia-induced HIF1 activation by luciferase reporter gene assay; type: cell-based; conditions: Homo sapiens
In short: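 HEK293 clone stably carrying the p2.1 HRE-luciferase reporter, seeded at 8.0×10^4 cells/well and grown 24 h under normoxia. Cells were given fresh medium containing 0.25% DMSO and a range of compound concentrations for 1 h, then held under hypoxia (1% O2) or normoxia for 24 h. Luciferase activity was measured with a kit and normalised to protein content. IC50 reported as mean ± SD, n = 3.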

MCF7 [10] = test: Inhibition of hypoxia-induced HIF1 mRNA expression in human MCF7 cells incubated for 16 hrs by RT-PCR analysis; type: functional, cell-based

Compound	pIC50 [1]	Tm [6] [°C]	Tm [7] [°C]	inhibition (MCF7 [2])	pIC50 (MCF7 [3])	pIC50 (MCF7 [4])	pIC50 (MDA-MB-231)	pIC50 (A549)	Rm [5]	pIC50 (HT-29)	pIC50 (MCF7 [8])	pIC50 [9]	inhibition (MCF7 [10])
CC(C)[C@H]1C(=O)OC[C@@H](NC(=O)c2nc3ccccc3cc2O)C(=O)N[C@@H](C)C(=O)N(C)[C@H]2C/C=C\C[C@@H](C(=O)N1C)N(C)C(=O)[C@H](C)NC(=O)[C@H](NC(=O)c1nc3ccccc3cc1O)COC(=O)[C@H](C(C)C)N(C)C2=O	10.05	54.3	–	Dose-dependent effect	–	9.66	–	–	0.52	–	–	–	–
CC(=O)SC[C@H]1C(=O)N(C)[C@@H](C(C)C)C(=O)OC[C@@H](NC(=O)c2cnc3ccccc3n2)C(=O)N[C@@H](C)C(=O)N(C)[C@@H](CSC(C)=O)C(=O)N(C)[C@@H](C(C)C)C(=O)OC[C@@H](NC(=O)c2cnc3ccccc3n2)C(=O)N[C@@H](C)C(=O)N1C	6.63	–	–	–	5.06	–	–	–	0.23	–	–	–	–
CC(C)[C@H]1C(=O)OC[C@@H](NC(=O)CNC(=O)c2cnc3ccccc3n2)C(=O)N[C@@H](C)C(=O)N(C)[C@H]2CSSC[C@@H](C(=O)N1C)N(C)C(=O)[C@H](C)NC(=O)[C@H](NC(=O)CNC(=O)c1cnc3ccccc3n1)COC(=O)[C@H](C(C)C)N(C)C2=O	< 4.00	–	–	–	4.87	–	–	–	-0.05	–	–	–	–
CC(C)[C@H]1C(=O)OC[C@@H](NC(=O)c2cnc3ccccc3n2)C(=O)N[C@@H](C)C(=O)N(C)[C@H]2CSSC[C@@H](C(=O)N1C)N(C)C(=O)[C@H](C)NC(=O)[C@H](NC(=O)c1cnc3ccccc3n1)COC(=O)[C@@H](C(C)C)N(C)C2=O	5.70	–	–	–	4.61	–	–	–	0.24	–	–	–	–
CC(C)[C@H]1C(=O)OC[C@@H](NC(=O)c2cnc3ccccc3n2)C(=O)N[C@@H](C)C(=O)N(C)[C@H]2CSC[C@@H](C(=O)N1C)N(C)C(=O)[C@H](C)NC(=O)[C@H](NC(=O)c1cnc3ccccc3n1)COC(=O)[C@H](C(C)C)N(C)C2=O	8.62	–	–	Dose-dependent effect	–	8.01	8.10	7.79	0.2	7.79	–	–	–
CC(C)[C@@H]1C(=O)OC[C@@H](NC(=O)c2cnc3ccccc3n2)C(=O)N[C@@H](C)C(=O)N(C)[C@H]2CSSC[C@@H](C(=O)N1C)N(C)C(=O)[C@H](C)NC(=O)[C@H](NC(=O)c1cnc3ccccc3n1)COC(=O)[C@@H](C(C)C)N(C)C2=O	6.23	–	–	–	5.21	–	–	–	0.25	–	–	–	–
CC(C)[C@@H]1C(=O)OC[C@H](NC(=O)c2cnc3ccccc3n2)C(=O)N[C@H](C)C(=O)N(C)[C@@H]2CSSC[C@H](C(=O)N1C)N(C)C(=O)[C@@H](C)NC(=O)[C@@H](NC(=O)c1cnc3ccccc3n1)COC(=O)[C@@H](C(C)C)N(C)C2=O	< 4.00	–	–	inactive	< 4.00	–	–	–	0.15	–	–	–	inactive
CC(C)[C@H]1C(=O)OC[C@@H](NC(=O)c2cnc3ccccc3n2)C(=O)N[C@@H](C)C(=O)N(C)[C@H]2CSSC[C@@H](C(=O)N1C)N(C)C(=O)[C@H](C)NC(=O)[C@H](NC(=O)c1cnc3ccccc3n1)COC(=O)[C@H](C(C)C)N(C)C2=O [TRIOSTIN]	7.57	47.2	78	–	5.70	6.67	6.75	6.49	0.15	6.47	5.39	7.57	–
CC(=O)N[C@@H]1COC(=O)[C@H](C(C)C)N(C)C(=O)[C@@H]2CSSC[C@@H](C(=O)N(C)[C@@H](C(C)C)C(=O)OC[C@@H](NC(C)=O)C(=O)N[C@@H](C)C(=O)N2C)N(C)C(=O)[C@H](C)NC1=O	< 4.00	–	–	–	4.81	–	–	–	-0.3	–	–	–	–

Continued, in another order:

pIC50 [1]	Tm [6] [°C]	Tm [7] [°C]	Compound	inhibition (MCF7 [2])	pIC50 (MCF7 [3])	pIC50 (MCF7 [4])	pIC50 (MDA-MB-231)	pIC50 (A549)	Rm [5]	pIC50 (HT-29)	pIC50 (MCF7 [8])	pIC50 [9]	inhibition (MCF7 [10])
9.00	52.5	81.3	CC(C)[C@H]1C(=O)OC[C@@H](NC(=O)c2cnc3ccccc3n2)C(=O)N[C@@H](C)C(=O)N(C)[C@H]2C/C=C\C[C@@H](C(=O)N1C)N(C)C(=O)[C@H](C)NC(=O)[C@H](NC(=O)c1cnc3ccccc3n1)COC(=O)[C@H](C(C)C)N(C)C2=O	Dose-dependent effect	7.87	8.54	8.49	8.28	0.25	8.21	–	–	–
9.46	55.8	81.6	CSC1SC[C@H]2C(=O)N(C)[C@@H](C(C)C)C(=O)OC[C@@H](NC(=O)c3cnc4ccccc4n3)C(=O)N[C@@H](C)C(=O)N(C)[C@@H]1C(=O)N(C)[C@@H](C(C)C)C(=O)OC[C@@H](NC(=O)c1cnc3ccccc3n1)C(=O)N[C@@H](C)C(=O)N2C (some centres undefined)	–	8.26	8.70	8.64	8.33	0.28	8.46	8.26	9.46	inactive
8.70	–	–	CC(C)[C@H]1C(=O)OC[C@@H](NC(=O)c2cnc3ccccc3n2)C(=O)N[C@@H](C)C(=O)N(C)[C@H]2C[Se]C[C@@H](C(=O)N1C)N(C)C(=O)[C@H](C)NC(=O)[C@H](NC(=O)c1cnc3ccccc3n1)COC(=O)[C@H](C(C)C)N(C)C2=O	Dose-dependent effect	–	8.15	8.17	7.84	0.2	7.93	–	–	–
7.22	–	–	CC[C@H](C)[C@H]1C(=O)OC[C@@H](NC(=O)c2cnc3ccccc3n2)C(=O)N[C@@H](C)C(=O)N(C)[C@H]2CSSC[C@@H](C(=O)N1C)N(C)C(=O)[C@H](C)NC(=O)[C@H](NC(=O)c1cnc3ccccc3n1)COC(=O)[C@H]([C@@H](C)CC)N(C)C2=O	–	5.40	–	–	–	0.45	–	–	–	–
7.49	–	–	CC(C)[C@H]1C(=O)OC[C@@H](NC(=O)c2cnc3ccccc3n2)C(=O)N[C@@H](C)C(=O)N(C)[C@@H](CS)C(=O)N(C)[C@@H](C(C)C)C(=O)OC[C@@H](NC(=O)c2cnc3ccccc3n2)C(=O)N[C@@H](C)C(=O)N(C)[C@@H](CS)C(=O)N1C	–	5.57	–	–	–	0.28	–	–	–	–
6.65	–	–	CSC[C@H]1C(=O)N(C)[C@@H](C(C)C)C(=O)OC[C@@H](NC(=O)c2cnc3ccccc3n2)C(=O)N[C@@H](C)C(=O)N(C)[C@@H](CSC)C(=O)N(C)[C@@H](C(C)C)C(=O)OC[C@@H](NC(=O)c2cnc3ccccc3n2)C(=O)N[C@@H](C)C(=O)N1C	–	5.37	–	–	–	0.34	–	–	–	–
7.60	–	–	CC(C)[C@H]1C(=O)OC[C@@H](NC(=O)c2cnc3ccccc3n2)C(=O)N[C@@H](C)C(=O)N(C)[C@H]2CSC(C)(C)SC[C@@H](C(=O)N1C)N(C)C(=O)[C@H](C)NC(=O)[C@H](NC(=O)c1cnc3ccccc3n1)COC(=O)[C@H](C(C)C)N(C)C2=O	–	5.23	–	–	–	0.31	–	–	–	–
7.26	–	–	CC[C@H](C)[C@H]1C(=O)OC[C@@H](NC(=O)c2cnc3ccccc3n2)C(=O)N[C@@H](C)C(=O)N(C)[C@H]2CSSC[C@@H](C(=O)N1C)N(C)C(=O)[C@H](C)NC(=O)[C@H](NC(=O)c1cnc3ccccc3n1)COC(=O)[C@H](C(C)C)N(C)C2=O	–	5.39	–	–	–	0.39	–	–	–	–
8.20	–	–	CC(C)[C@H]1C(=O)OC[C@@H](NC(=O)c2cnc3ccccc3n2)C(=O)N[C@@H](C)C(=O)N(C)[C@H]2CCCC[C@@H](C(=O)N1C)N(C)C(=O)[C@H](C)NC(=O)[C@H](NC(=O)c1cnc3ccccc3n1)COC(=O)[C@H](C(C)C)N(C)C2=O	–	6.91	7.63	7.60	7.14	0.32	7.24	–	–	–
